Measured values collected from several papers.
Lines come from different studies, so protocols differ.
Target: Activin receptor type-2B (ACVR2B, Homo sapiens, UniProt Q13705)

COc1ncc2cc3ccccc3nc2c1C#N — remaining binding (binding, competition with immobilised ligand; 5 µM): 90%
Cc1cnn2ncc(-c3ccnc(N(C)C)n3)c2c1 — remaining binding (binding, competition with immobilised ligand; 1 µM): 100%
O=C(NCC1CCOCC1)c1n[nH]cc1NC(=O)c1c(F)cccc1F — remaining binding (binding, competition with immobilised ligand; 1 µM): 98%
COc1ccnn2ncc(-c3ccnc(N(C)C)n3)c12 — remaining binding (binding; 1 µM): 100%
Cc1cnc(Nc2ccc(C(=O)N3CCC(N4CCCC4)CC3)cc2)nc1-c1cc2ccccc2s1 — remaining binding (binding, competition with immobilised ligand; 1 µM): 61%
CN(C)C(=O)Cn1cc(-c2nc(C3(c4ccc(-c5cnc(N)nc5)cc4)CC3)no2)cn1 — remaining binding (binding, competition with immobilised ligand; 1 µM): 96%
c1cncc(-c2cccc(Nc3nccc(NC4CCCCC4)n3)c2)c1 — remaining binding (binding, competition with immobilised ligand; 10 µM): 85%
CN(CCCC(F)(F)F)c1nccc(-c2cnn3ncccc23)n1 — remaining binding (binding; 1 µM): 100%
COc1cnc(Nc2cccc(S(N)(=O)=O)c2)nc1N1CCN(c2ccccc2)C(=O)C1 — remaining binding (binding, competition with immobilised ligand; 1 µM): 100%
N[C@H]1CCN(c2nccc(-c3cnn4ncccc34)n2)C1 — remaining binding (binding, competition with immobilised ligand; 1 µM): 93%
CN(C)CC#Cc1ccc(OCCCc2sc(N3CCc4cccc(C(=O)Nc5nc6ccccc6s5)c4C3)nc2C(=O)O)c(F)c1 — remaining binding (cell-free assay, competition with immobilised ligand; 1 µM): 100%
C[C@@H]1CCN(c2nccc(-c3cnn4ncccc34)n2)C1 — remaining binding (binding; 1 µM): 100%
COc1cc(-c2cn(C3CCc4ccccc4N(CC(F)(F)F)C3=O)nn2)ccc1-n1ccc(C)n1 (centres unmarked) — remaining binding (binding, competition with immobilised ligand; 1 µM): 100%
CNC(=O)[C@@H]1CC[C@@H](n2c(-c3ccc4cnccc4c3)nc3ccc(C(=O)NCc4cccc(C(N)=O)c4)cc32)C1 — remaining binding (binding, competition with immobilised ligand; 1 µM): 100%
CC1=C(C#N)C(c2ccc3c(c2)c(NC(=O)c2ccccc2C)nn3C)C(C#N)=C(C)N1 — remaining binding (binding, competition with immobilised ligand; 1 µM): 100%
O=C(NCCCN1CCOCC1)c1ccc(Nc2nccc(-c3cc4ccccc4s3)n2)cc1 — remaining binding (binding, competition with immobilised ligand; 1 µM): 89%
Cc1cc(C)c(-n2ccn3nc(-c4cccnc4)cc23)cc1NC(=O)c1cc(C#N)cc(S(F)(F)(F)(F)F)c1 — remaining binding (binding, competition with immobilised ligand; 0.1 µM): 88.7%
O=C(c1ccc(Nc2ncc(Cl)c(-c3cc4ccccc4s3)n2)cc1)N1CCC(N2CCCC2)CC1 — remaining binding (binding, competition with immobilised ligand; 1 µM): 53%
CO[C@@H](C)c1c(Nc2ccc([C@@H](N(C)C(=O)C3CCS(=O)(=O)CC3)C(F)(F)F)cc2)cnc2cc(Cl)nn12 — remaining binding (cell-free assay, competition with immobilised ligand; 1 µM): 100%
CN(C)c1nccc(-c2cnn3ncccc23)n1 — remaining binding (binding, competition with immobilised ligand; 1 µM): 85%
